TCR CD3 inh: human TCR-CD3 binding inhibition | inhibition, % at 9.4 µM | hit rate 0.37% among 360,000 | TAMRA-labeled TCR probe fluorescence, biochemical | AID 651800; in the data active means inhibition above about 19%;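 further: recombinant mutant TCR 2C K166C tagged with TAMRA read by polarization; 0% = receptor in buffer alone and 100% = receptor with positive control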
SIAE inh: inhibitors of human sialic acid acetylesterase SIAE; hit rate 0.69% among 370,000; inhibition, % at 9.66 µM; SIAE FP-Rh probe binding, fluorescence polarization; Q9HAT2; AID 1053197;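 active means inhibition above a cutoff: mean of compounds within the control limits plus 3 SD of those, cut at about 17% in these data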;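 further: 0% = plate median of compound wells and 100% = probe without SIAE protein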
HTRA1 inhibitor: blocks human HTRA1 serine peptidase; recombinant HTRA1, FP-rhodamine activity-based probe, fluorescence polarization; Q92743; inhibition, % at 5.96 µM; hit rate 0.5% among 340,000; in the data active means inhibition above about 36%;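 further: 0% = enzyme with DMSO and 100% = wells lacking enzyme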
pPAFAH inh: pPAFAH (human) enzyme inhibition; inhibition, % at 3.39 µM; recombinant pPAFAH, FP-rhodamine probe fluorescence polarization; Q13093; hit rate 1.5% among 330,000;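 active means inhibition above the mean inhibition across the screen plus 3 SD, cut at about 25% in these data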;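 further: inhibitors block binding of the rhodamine activity-based probe so polarization drops; 0% = enzyme with DMSO and 100% = wells lacking pPAFAH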
ABHD4 inh: ABHD4 (mouse) inhibition, primary FP screen. Q8VD66. purified mABHD4, FP-Rh probe fluorescence polarization. inhibition, % at 8.92 µM. hit rate 0.54% among 370,000. AID 720543;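 active means inhibition exceeding the mean over every tested compound plus 3 SD, cut at about 30% in these data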;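 further: 0% = plate median of compound wells and 100% = S159A mutant with DMSO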
Target sequence (Q8VD66 whole entry, looked up): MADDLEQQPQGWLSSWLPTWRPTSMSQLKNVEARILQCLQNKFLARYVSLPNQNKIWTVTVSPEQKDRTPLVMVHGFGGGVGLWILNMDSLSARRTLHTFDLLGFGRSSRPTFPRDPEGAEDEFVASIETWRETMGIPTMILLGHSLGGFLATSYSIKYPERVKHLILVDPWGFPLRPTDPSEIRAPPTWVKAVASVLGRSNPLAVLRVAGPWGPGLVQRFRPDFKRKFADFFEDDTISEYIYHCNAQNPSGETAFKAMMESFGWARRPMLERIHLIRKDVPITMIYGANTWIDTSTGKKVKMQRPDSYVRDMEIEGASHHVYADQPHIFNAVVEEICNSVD
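Assay system: mABHD4 protein; medium: HEPES pH 7.0, NaCl, Pluronic buffer; dosing: 8.92 µM, single dose; schedule: 45 min + 60 min at 25 °C; signal: FP readout, ex 525 nm / em 598 nm; read-out: normalized percent inhibition of probe labeling; repeats: single replicate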
ABHD4 confirm: confirmation of mouse ABHD4 inhibitors; shares compounds with ABHD4 inh; purified mABHD4, FP-Rh probe fluorescence polarization; inhibition, % at 8.92 µM; hit rate 55% among 1,800;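 active means mean inhibition across replicates above the hit cutoff set in the primary screen, cut at about 30% in these data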;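 further: 0% = wild-type ABHD4 with DMSO and 100% = catalytically dead S159A mutant with DMSO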
* hit, by the source's call; x = no result given. Rows were chosen to be rich in hits. Some 2.3% of all compounds tested hit in one or more screens of this group.

SMILES | TCR CD3 inh | SIAE inh | HTRA1 inhibitor | pPAFAH inh | ABHD4 inh | ABHD4 confirm
CCc1ccc2c(c1)c(N=NC1=NC(=O)CS1)c(O)n2CC | 3 | 1 | 5 | 6 | 10 | x
CCCCn1nnnc1C1(C)CCC(=O)N1Cc1cccc(F)c1 (stereo not drawn) | -4 | 0 | x | x | 0 | x
COc1cc(/C=C2/C(=O)CNC2=O)ccc1O | -10 | -9 | 5 | 0 | -11 | x
CC1Nc2ncnc(N3CCc4ccccc4C3)c2N(Cc2ccccc2)C1=O (stereo not drawn) | 0 | -5 | x | x | -10 | x
COc1cccc(C(C(=O)NCc2ccccc2)N2CCN(c3ccccc3F)CC2)c1OC (stereo not drawn) | 4 | 5 | x | x | 7 | x
Cn1ncc(Br)c1C(=O)O | -1 | -5 | -2 | 4 | 6 | x
O=C(O)c1ccc(N2CCN(c3ccc(Cl)cc3)CC2)c([N+](=O)[O-])c1 | -2 | 3 | -5 | 6 | 38* | 47*
COc1ccc(CCC(=O)Nc2nc3c(s2)CN(C)CC3)cc1OC | 0 | 2 | 0 | 1 | 89* | 3
Nc1ccc2nc(-c3ccccc3)[nH]c2c1 | 1 | 8 | 2 | 4 | 32* | 6
CC1CCN(c2ccc3c(c2)S(=O)(=O)c2cccc(C(=O)NC[C@@H]4CCCO4)c2C3=O)CC1 | -8 | -13 | -16 | 16 | -21 | x
CCC(=O)Nc1sc2c(c1C(N)=O)CCC2 | 2 | 5 | 1 | 0 | -10 | x
CCOC(=O)c1c(C)n(-c2ccc(C)cc2)c2c(CC(C)=O)c(Br)c(OC)c(O)c12 | 3 | -2 | -5 | 1 | 5 | x
Cc1cc(-c2n[nH]c(=S)n2CC(C)C)cs1 | 3 | 11 | -2 | 1 | 32* | -6
NNc1nc2c(F)cc(F)cc2s1 | 2 | 8 | 13 | 14 | 45* | 9
CCOC(=O)c1c(C)oc2c1c(CN1CCN(C(=O)OCC)CC1)c(O)c1ccccc12 | 7 | 12 | -6 | 5 | 31* | 39*
COc1ccc(CN2C[C@@H](CO)O[C@@H](n3cnc4c(NCCN(C)C)ncnc43)C2)cc1 | 3 | 8 | x | x | 4 | x
CON(C)C(=O)/C=C/c1ccc([B-](F)(F)F)cc1 | 4 | 0 | 2 | x | 42* | 47*
CC(C)(C)C(=O)Nc1sc(-c2ccccc2)cc1C(=O)O | 7 | -1 | -4 | 7 | 6 | x
Cc1cccc(C(=O)Nc2sc(-c3ccccc3)cc2C(=O)O)c1 | -6 | -78 | -11 | 34* | 51* | 53*
Oc1c(C(Nc2ccccn2)c2ccccn2)ccc2cccnc12 (stereo not drawn) | 1 | 9 | 11 | 5 | 7 | x
COc1ccc(N2C(=O)CS/C2=C\[N+](=O)[O-])cc1 | -8 | 8 | 6 | 19 | 30* | 3
Cc1ccc(C(=O)n2ccc3ccc(-c4ccc5ccn(Cc6ccccc6)c5c4)cc32)cc1 | x | 3 | x | x | -7 | x
O=C1SC(SCc2ccccc2)=N/C1=C\c1ccc(C(=O)O)cc1 | 9 | -2 | -2 | 6 | 8 | x
c1ccc(-c2nnc(-c3ccco3)o2)cc1 | 9 | 0 | 7 | -1 | 6 | x
CCc1ccc2c(c1)/C(=C/C(=O)c1cccs1)C(=O)N2 | 6 | 11 | -7 | 7 | 37* | 56*
SMILES | TCR CD3 inh | SIAE inh | HTRA1 inhibitor | pPAFAH inh | ABHD4 inh | ABHD4 confirm
Cc1ccc(C(=O)OCC(=O)c2ccc(CC(=O)N3CCOCC3)s2)c(C)c1 | 10 | 1 | -3 | x | 8 | x
CC(C)(C)c1ccc(C(=O)C2CCCN(C(=O)CN3CCCC3=O)C2)cc1 (stereo not drawn) | -7 | -6 | 3 | 4 | 6 | x
CCN(CC)C(=O)CC[C@@H]1CC[C@]2(CCCN(C(=O)C3CCCCC3)C2)O1 | x | -2 | x | x | -1 | x
CCCCCc1ccc(OCCC[n+]2ccccc2)c(CCCCC)c1 | -6 | 14 | 15 | 3 | 23 | x
CCOC(=O)c1sc(N/N=C/c2ccc(N(C)C)cc2)nc1C | -6 | 12 | 18 | 4 | 32* | 9
O=c1c(-c2cccc3ccccc23)[n+]([O-])c2ccccc2n1O | 9 | 13 | 3 | 10 | 49* | 14
C/C(=N\Nc1nc2ccccc2s1)c1cccs1 | -6 | 8 | 11 | 8 | 31* | 24
Nc1[nH]c(C(=O)c2ccccc2)c(-c2ccc(Cl)c(Cl)c2)c1C(=O)NCCc1c[nH]c2ccccc12 | 2 | 11 | x | x | 33* | 19
C=C1CCC2C(C)(C)CCC[C@]2(C)[C@H]1CC1=C(O)C(=O)C(CO)=CC1=O (stereo partly drawn) | x | 0 | x | x | 39* | 71*
CC(C)(C)c1ccc(S(=O)(=O)NC(=O)C2(C)CCN2C(=O)Cc2ccc(-c3ccccc3)cc2)cc1 (stereo not drawn) | 0 | 1 | x | x | 45* | 15
CC(=O)N1CCC(=NNc2nc3ccccc3s2)CC1 | -5 | 9 | 10 | 3 | 33* | 14
Cc1ccc(-n2c(Cc3cccs3)nnc2SCC(=O)Nc2ccccc2-c2ccccc2)cc1 | x | -3 | x | x | -1 | x
Cc1ccccc1NC(=O)Cc1nc(COC(=O)c2cc([N+](=O)[O-])ccc2N)cs1 | -2 | -12 | -16 | 12 | 62* | 126*
Cc1cc(NCc2ccccn2)n2ncc(-c3ccccc3)c2n1 | -8 | 0 | 12 | 1 | 45* | 47*
CCOc1ccccc1C=NNC(=O)C(=O)NN=Cc1ccccc1OCC | 7 | 4 | -2 | x | -1 | x
COC(=O)C1=C(C)N(Cc2ccc(C(F)(F)F)cc2)C(=NCC2CC2)NC1c1ccccc1 (stereo not drawn) | -4 | 1 | x | x | 12 | x
F[B-](F)(F)c1cnc2ccccc2c1 | 0 | -2 | 7 | x | 31* | 23
Oc1ccc(N=Cc2cc(Br)c(N3CCOCC3)o2)cc1 | 32* | 4 | 15 | 11 | 42* | 6
CC1=C(C#N)C(=O)OC(C)(C)C1 | 8 | 4 | 13 | 15 | 30* | 10
COc1ccc(S(=O)(=O)NNC(=O)C(=O)NNc2ccccn2)cc1 | -4 | 3 | 2 | 4 | 31* | 26
COC(=O)[C@H]1C[C@]2(C(C=C(C)C)S(=O)(=O)c3ccccc3)c3ccccc3N[C@H]2N1 (stereo partly drawn) | x | -1 | x | x | 9 | x
Cc1ccc(C)n1-c1cc([N+](=O)[O-])ccc1-n1ccnc1 | 12 | 2 | x | 1 | -1 | x
CCCCN1C(=O)/C(=C/C=C2\SCCN2C)SC1=S | -14 | 6 | 11 | x | 33* | 20
Cc1c(Cl)cccc1N/C(SCC(=O)N1CCCCCC1)=C(/C#N)c1nc2ccccc2s1 | -3 | -3 | -3 | -3 | 35* | 34*
O=C1CCCC(=NNC(=O)c2cc3ccccc3cc2O)C1 | x | x | 25 | 21 | x | x
CCN(CC)c1ccc2cc(C(N)=O)c(=O)oc2c1 | 11 | 10 | 10 | 3 | 41* | 4
COc1cc(C=C2C(=O)C=CC2=O)ccc1O | 16 | 9 | x | x | 37* | 0
